Most compounds without a hit are left out; they make up all but 5.8% or so of the library.
NCF1 inh – p47phox/p22phox peptide binding inhibitors, primary screen, biochemical, uHTS, NADPH oxidase regulatory subunit | fluorescence polarization, 2 h | inhibition, % at 24.7 µM | Neutrophil cytosol factor 1 (Homo sapiens), P14598 | hit rate 0.53% among 220,000;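 active = inhibition above about 30%, limit read from the data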
ROMK primary – ROMK potassium channel modulators, primary screen, cell-based, thallium flux, MLSMR library. Tet-inducible ROMK, thallium flux fluorescence; actives lie on both sides. B-score at 10 µM. hit rate 2% among 130,000;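 active = signal ratio slope over the read window, or its plate-corrected B-score, at least 3 SD from the plate mean, either direction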;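 also: B-score of the F/F0 ratio slope over 7 to 12 s after thallium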
Target sequence (P48048 whole entry, looked up): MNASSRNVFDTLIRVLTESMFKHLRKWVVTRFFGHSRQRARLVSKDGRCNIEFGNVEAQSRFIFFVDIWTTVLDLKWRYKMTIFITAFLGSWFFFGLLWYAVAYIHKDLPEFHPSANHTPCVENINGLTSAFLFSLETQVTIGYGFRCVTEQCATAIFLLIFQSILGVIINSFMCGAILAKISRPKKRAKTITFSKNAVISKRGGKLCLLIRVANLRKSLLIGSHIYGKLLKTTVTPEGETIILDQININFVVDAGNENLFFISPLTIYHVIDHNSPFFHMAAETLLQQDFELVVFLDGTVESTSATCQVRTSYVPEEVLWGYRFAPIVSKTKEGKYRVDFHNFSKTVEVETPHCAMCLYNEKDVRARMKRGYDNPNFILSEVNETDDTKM
WT yeast gro inh – growth inhibition of WT strain, primary screen, mitochondrial fusion inhibitor project, WT and mutant strains, chemical genetic; mitochondrial fusion phenotypic screen; hit rate 2.1% among 190,000; inhibition, % at 10 µM; AID 1362, 2008; in the data active = inhibition above about 58%; tested in S. cerevisiae
14-3-3 Bad inh – inhibitors of 14-3-3 zeta/Bad binding, primary screen, biochemical, TR-FRET, bovine 14-3-3 zeta | inhibition, % at 21.7 µM | hit rate 0.71% among 220,000 | TR-FRET 14-3-3zeta/Dy647-pBad peptide displacement, 1 h;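 active = inhibition above about 70%, limit read from the data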
Target sequence (P63103 whole entry, looked up): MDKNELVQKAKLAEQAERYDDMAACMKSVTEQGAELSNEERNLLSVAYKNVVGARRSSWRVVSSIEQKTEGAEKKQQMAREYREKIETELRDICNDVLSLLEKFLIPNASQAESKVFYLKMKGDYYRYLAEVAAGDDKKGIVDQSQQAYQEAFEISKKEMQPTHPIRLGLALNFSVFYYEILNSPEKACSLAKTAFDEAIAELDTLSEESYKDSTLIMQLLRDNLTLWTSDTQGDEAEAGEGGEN
KCC2 mod – KCC2 cotransporter modulators, thallium flux, primary screen, cell-based, HEK293 KCC2, FluoZin-2 fluorescence, MLSMR; AID 1456, 2008; B-score of Tl+ flux slope (higher = more flux/activation; lower = inhibition) at 10 µM; Solute carrier family 12 member 5 (Homo sapiens), Q9H2X9; hit rate 2.2% among 190,000; KCC2 cells, thallium flux FluoZin-2 fluorescence;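 active = thallium flux slope and its plate-corrected score both differing from the plate sample mean at a set confidence after two filtering rounds, in either direction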;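 also: slope of fluorescence scaled to starting intensity during 10 to 20 s after thallium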
RBBP9 inhibitor – human RBBP9 inhibitors, primary screen, biochemical, fluorescence polarization, FP-Rh probe, HTS. AID 1515, 2009. recombinant RBBP9. hit rate 0.2% among 220,000. Serine hydrolase RBBP9 (Homo sapiens), O75884. inhibition, % at 7.94 µM;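 active = inhibition above the campaign mean of all tested compounds plus 3 SD, cut at about 14% in these data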
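System: RBBP9 protein / Buffer or medium: Tris/NaCl buffer pH 8.0 with 0.1% Pluronic / Probe or stimulus: Serine-hydrolase probe FP-Rh, 375 nM pre-mixing / Dosing: 7.94 µM single dose, 0.794% DMSO / Times: enzyme-compound preincubation 30 min, then probe labeling 45 min, 25 °C / Technique: fluorescence polarization (mP), excitation 525 nm, emission 598 nm / Replication: singlicate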
Of the large screens only hits and unclear results are named; the others gave an inactive call; [ ] = remark or other dose.

COc1ccc(C(=O)CSc2nc(SC)ns2)cc1OC	none (no result: ROMK primary)
CC1(C)CC(=O)c2cnc3c(C#N)cnn3c2C1	none
Cc1cc(OC(=O)c2ccc(S(=O)(=O)N(C)C)cc2)c([N+](=O)[O-])c(=O)[nH]1	none (no result: KCC2 mod)
O=C(CNC(=S)N(CCCN1CCOCC1)Cc1cccs1)N1CCCC1	none
C#CC[N+]1(CC#Cc2ccccc2)CCCC1	none (no result: ROMK primary, KCC2 mod)
COCCN(C(=S)Nc1ccc(C(C)C)cc1)C(C)c1cccs1 (stereo unspecified)	WT yeast gro inh 63
O=C(O)c1cn(-c2ccccc2)nc1-c1ccc(Cl)cc1	KCC2 mod -3.8 (no result: NCF1 inh, ROMK primary, WT yeast gro inh, 14-3-3 Bad inh)
Cc1cc2cc(CN(Cc3ccco3)C(=O)C3CCCCC3)c(=O)[nH]c2cc1C	none (no result: KCC2 mod)
COc1cc([N+](=O)[O-])ccc1-c1ccc(/C=N/NC(=O)c2ccccc2O)o1	14-3-3 Bad inh 89 (no result: WT yeast gro inh)
Cc1ccn2c(NC(=O)c3ccccc3)c(-c3cccs3)nc2c1	14-3-3 Bad inh 70[fluorescence artefact?] (no result: ROMK primary)
CCCCSc1cc(C)nc(N)n1	none (no result: WT yeast gro inh)
COc1c(O)cc2oc(-c3ccc(O)cc3)cc(=O)c2c1O	none (no result: ROMK primary, WT yeast gro inh, RBBP9 inhibitor)
C=CCNC(=S)N1CCN(CCN=CC2=C(O)CC(c3ccco3)CC2=O)CC1 (stereo unspecified)	NCF1 inh 35 (no result: ROMK primary)
Cc1ccc(NC(=O)c2cc(-c3ccccc3)nn2-c2ccccc2)cc1	WT yeast gro inh 65.5
CC(C)N1C(=O)CC2(CC[N+](C)(CCOC(=O)C(c3ccccc3)c3ccccc3)CC2)C1=O (stereo unspecified)	14-3-3 Bad inh 77[fluorescence artefact?]
CCCNC(=O)C(=O)NCCC1=CCCCC1	none (no result: ROMK primary)
COC(=O)C1CC(=O)c2sccc2C1 (stereo unspecified)	none (no result: ROMK primary)
COCCNC(=O)c1cc(S(=O)(=O)N2CCOCC2)ccc1SCc1cccc(OC)c1OC	none
Cc1ccc(C(=O)O)cc1NC(=S)NC(=O)c1ccc(-c2ccc(Cl)cc2)o1	none (no result: ROMK primary, WT yeast gro inh)
CCOP(=O)(OCC)c1nc(-c2cccc3ccccc23)oc1N1CCOCC1	none
c1ccc(-c2cc(-c3nnc4n3N=C(c3ccc5ccccc5c3)CS4)[nH]n2)cc1	NCF1 inh 45 (no result: ROMK primary, KCC2 mod)
CCCCOC(=O)c1ccc(NC(=O)c2ccccc2OC)cc1	WT yeast gro inh 64
COc1ccc(OCc2nnc(SCC(=O)c3ccccc3)o2)cc1	none (no result: KCC2 mod)
COc1ccccc1-c1nnc(NC(=O)c2ccc3c(c2)OCO3)s1	14-3-3 Bad inh 71
Fc1ccccc1COc1ccc(/C=N/NC(=S)NCc2ccccc2)cc1	none (no result: ROMK primary)
Cc1cc(C)c(C#N)c(N2CCN(Cc3ccc4c(c3)OCO4)CC2)n1	none (no result: KCC2 mod)
Cc1ccc(NC(=S)N2CCN(c3ncccn3)CC2)c(C)c1	none (no result: ROMK primary)
C(=C\c1ccccc1)/C=N/N1CCN(Cc2ccccc2)CC1	none
COc1ccc(C(=O)COC(=O)c2ccc(OC)c(OC)c2)cc1OC	NCF1 inh 95.9 (no result: ROMK primary)
Cc1cc([N+](=O)[O-])nn1CCCC(=O)NCc1ccccc1	none (no result: ROMK primary)
Cc1ccc(CSCCNS(=O)(=O)c2ccccc2)cc1	none
COc1ccc(NC(=S)N(CCN(C)C)C(C)c2ccco2)cc1Cl (stereo unspecified)	none
COc1ccc(Oc2nc(SC)nc3ccsc23)cc1	NCF1 inh 40.6 (no result: ROMK primary, KCC2 mod)
Cc1[nH]n(-c2ccc(Cl)cc2)c(=O)c1/C=N/c1nnc(-c2ccccc2)s1	KCC2 mod 45
Cc1ccccc1-n1c(C)cc(/C=N/Nc2ccc([N+](=O)[O-])cn2)c1C	none
O=C(Cn1c2ccccc2c(=O)c2ccccc21)Nc1cccc(F)c1	none (no result: ROMK primary)
CN1CCN(Cc2nc3ccccc3c(=O)n2Cc2nc(-c3ccc4ccccc4c3)cs2)CC1	WT yeast gro inh 81
CCOC(=O)c1c(CSC(=N)N)n(C)c2cc(Br)c(OC(C)=O)cc12	none (no result: ROMK primary, WT yeast gro inh)
O=C(O)c1ccc(Cl)c(S(=O)(=O)Nc2cccc(C(=O)Nc3cccc(C(F)(F)F)c3)c2)c1	none
CCOC(=O)c1ccc(N2C(=O)CC(Nc3ccc(O)cc3)C2=O)cc1 (stereo unspecified)	NCF1 inh 35 (no result: WT yeast gro inh)
C=CCN(CC=C)C(=O)c1cc2ccccc2c(=O)o1	none
c1ccc(-c2nnn(C34CC5CC(CC(C5)C3)C4)n2)cc1	WT yeast gro inh 80.9 (no result: ROMK primary)
Cc1ccc2nc(/C(C#N)=C\c3ccc(N4CCCCC4)c([N+](=O)[O-])c3)[nH]c2c1	14-3-3 Bad inh 87[fluorescence artefact?]
CCOP(=O)(OCC)c1nc(-c2ccccc2)oc1NCc1ccccc1	none
CCc1ccc2[nH]c(=O)c(C(c3nnnn3CC3CCCO3)N3CCN4CCCC4C3)cc2c1 (stereo unspecified)	ROMK primary -2.4 (no result: KCC2 mod)
Cn1c(=O)c(C(=O)COC(=O)c2cc(C(F)(F)F)nc3ccccc23)c(N)n(Cc2ccccc2)c1=O	none
S=C(N/N=C1\CCc2ccccc21)NC1CCCCC1	WT yeast gro inh 70
COc1ccc(-c2nnc(SCc3nnc(-c4ccccc4)o3)n2C)cc1OC	none
COc1cc(CNC23CC4CC(CC(C4)C2)C3)ccc1OCc1ccccc1	none
CCOC(=O)c1c(-c2ccccc2)csc1NC(=S)NC	KCC2 mod 36
CN1CCC(N(C)CC(=O)Nc2ccccc2N2CCOCC2)CC1	14-3-3 Bad inh 79
CCOc1ccc(C(=O)Nc2cc(C)on2)cc1	none (no result: KCC2 mod)
Cc1ccnc(N/C=C(\C#N)c2nc(-c3cccc(Br)c3)cs2)c1	none (no result: ROMK primary, KCC2 mod)
S=c1[nH]nc(-c2ccn[nH]2)n1-c1ccccc1Cl	none (no result: ROMK primary, WT yeast gro inh)
Cc1ccc2nc(C)cc(C(=O)N3CCCC(CO)(Cc4ccccc4C)C3)c2c1 (stereo unspecified)	none
CC1CCN(c2ccccc2NC(=O)c2ccc(F)cc2)CC1	WT yeast gro inh 72 (no result: KCC2 mod)
NS(=O)(=O)c1ccc(CCNS(=O)(=O)c2ccc(Cl)nc2)cc1	none (no result: ROMK primary, WT yeast gro inh)
S=c1[nH]nc(-c2cc(-c3ccccc3)n[nH]2)n1/N=C/C(Br)=C/c1ccccc1	none (no result: ROMK primary, WT yeast gro inh)
CCOC(=O)c1nc2sc3c(c2c(=O)[nH]1)CCCC3	none
Cc1cc(C)n(CCc2nc(-c3ccc(F)cc3)cs2)n1	none
CC(NC(=O)Nc1nnc(C(F)(F)F)s1)N1C(=O)C2C3C=CC(C3)C2C1=O (stereo unspecified)	14-3-3 Bad inh 79 (no result: ROMK primary)
O=C(Nc1ccc2nc(-c3ccccn3)[nH]c2c1)C1CCCCC1	NCF1 inh 40 (no result: ROMK primary)
N#Cc1cc(-c2ccccc2)nn1-c1ccccc1	NCF1 inh 34, 14-3-3 Bad inh 80[fluorescence artefact?] (no result: ROMK primary, KCC2 mod)
COc1ccc(CCN(Cc2cc3cc(C)cc(C)c3nc2Cl)C(=O)C2CC2)cc1	WT yeast gro inh 68.0
COc1ccc(C(=O)CSc2cc(C)nc3nc(C)nn23)cc1OC	NCF1 inh 129

Assay outcomes as filed in PubChem.
